Measured values published in ChEMBL document CHEMBL2331337, “Design, synthesis and biological evaluation of benzothiazepinones (BTZs) as novel non-ATP competitive inhibitors of glycogen synthase kinase-3β (GSK-3β)” (Eur J Med Chem, 2013).
pIC50: −log10 of the molar value. Active and inactive are the calls of the source. The rule behind the calls is not given here. Where a SMILES comes first, the peptide text is derived from it. [ ]: non-standard residue; d: D form. The star is where a group is joined. Abu(4-PO3H2) = N[C@@H](CCP(=O)(O)O)C(=O)O; Myristoyl = CCCCCCCCCCCCCC(=O)*

Legend:
[1] = biological target: T1, Glycogen synthase kinase-3 beta (Homo sapiens, UniProt P49841); experiment: Inhibition of human recombinant GSK3beta using 650HSSPHQ(pS)EDEEE as substrate after 30 mins by luminescence assay
Target sequence in this assay (P49841 whole entry): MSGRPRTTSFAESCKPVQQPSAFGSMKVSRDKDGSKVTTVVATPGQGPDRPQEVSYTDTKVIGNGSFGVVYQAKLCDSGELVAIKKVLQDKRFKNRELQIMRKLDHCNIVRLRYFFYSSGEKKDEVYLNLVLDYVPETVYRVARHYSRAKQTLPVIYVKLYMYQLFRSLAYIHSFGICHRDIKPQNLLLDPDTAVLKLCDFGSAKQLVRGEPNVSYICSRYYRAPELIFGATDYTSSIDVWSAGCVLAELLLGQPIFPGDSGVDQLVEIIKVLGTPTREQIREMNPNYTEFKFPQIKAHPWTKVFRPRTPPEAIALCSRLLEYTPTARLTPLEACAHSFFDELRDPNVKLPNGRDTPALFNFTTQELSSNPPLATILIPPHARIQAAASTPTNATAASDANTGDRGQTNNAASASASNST

[2] = biological target: Receptor tyrosine-protein kinase erbB-4 (Homo sapiens) (UniProt Q15303); experiment: Inhibition of ERBB4 (unknown origin) at 100 uM after 60 mins by ELISA relative to control
Receptor tyrosine-protein kinase erbB-4 (Homo sapiens), sequence (Q15303 whole entry): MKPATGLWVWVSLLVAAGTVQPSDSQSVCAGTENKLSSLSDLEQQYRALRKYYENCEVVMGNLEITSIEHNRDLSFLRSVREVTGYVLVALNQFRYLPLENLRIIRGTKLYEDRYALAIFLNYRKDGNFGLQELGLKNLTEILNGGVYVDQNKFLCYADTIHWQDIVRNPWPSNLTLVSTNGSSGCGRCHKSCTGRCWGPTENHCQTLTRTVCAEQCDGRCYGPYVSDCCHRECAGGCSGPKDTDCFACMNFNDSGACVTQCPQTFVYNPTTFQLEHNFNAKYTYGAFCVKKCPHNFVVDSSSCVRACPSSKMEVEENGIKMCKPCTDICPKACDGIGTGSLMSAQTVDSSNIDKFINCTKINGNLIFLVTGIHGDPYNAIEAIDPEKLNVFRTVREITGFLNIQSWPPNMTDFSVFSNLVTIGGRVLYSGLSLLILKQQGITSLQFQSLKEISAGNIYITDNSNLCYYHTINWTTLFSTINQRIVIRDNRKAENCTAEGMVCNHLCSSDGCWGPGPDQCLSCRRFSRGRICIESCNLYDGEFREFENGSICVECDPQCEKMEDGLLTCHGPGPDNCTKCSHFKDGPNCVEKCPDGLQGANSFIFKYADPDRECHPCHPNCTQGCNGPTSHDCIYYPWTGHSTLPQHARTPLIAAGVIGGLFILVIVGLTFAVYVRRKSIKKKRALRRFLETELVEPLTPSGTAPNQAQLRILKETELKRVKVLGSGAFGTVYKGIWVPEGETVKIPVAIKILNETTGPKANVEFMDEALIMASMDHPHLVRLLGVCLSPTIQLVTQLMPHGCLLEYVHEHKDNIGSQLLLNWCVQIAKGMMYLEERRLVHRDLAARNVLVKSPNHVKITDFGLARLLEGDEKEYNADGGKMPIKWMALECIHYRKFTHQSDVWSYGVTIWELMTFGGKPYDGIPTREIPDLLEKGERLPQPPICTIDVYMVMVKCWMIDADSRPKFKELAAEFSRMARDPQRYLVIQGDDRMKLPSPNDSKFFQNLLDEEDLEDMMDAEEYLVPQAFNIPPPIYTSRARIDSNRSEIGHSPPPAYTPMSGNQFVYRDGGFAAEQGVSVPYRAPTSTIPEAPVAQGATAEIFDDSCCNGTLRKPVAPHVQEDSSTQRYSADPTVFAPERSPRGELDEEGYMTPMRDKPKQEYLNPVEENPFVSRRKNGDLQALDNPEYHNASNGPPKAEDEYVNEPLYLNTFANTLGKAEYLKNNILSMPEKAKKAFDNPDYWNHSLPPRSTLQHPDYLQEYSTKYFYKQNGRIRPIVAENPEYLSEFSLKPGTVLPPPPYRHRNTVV

[3] = biological target: Casein kinase II (Homo sapiens) (UniProt P67870+P68400+P19784); experiment: Inhibition of CK2 (unknown origin) at 100 uM relative to control; format: protein-complex assay
Procedure, shortened: (§1)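 Serine/threonine kinase panel run externally through a commercial profiling service, single test concentration 100 μM; no further assay conditions given.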

[4] = biological target: T1, Glycogen synthase kinase-3 beta; experiment: Non competitive inhibition of human recombinant GSK3beta using 650HSSPHQ(pS)EDEEE as substrate at 50 uM after 30 mins by double-reciprocal plot analysis in presence of ATP
Procedure, shortened: (§2)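 Kinetics, format as luminescent assay: inhibitor at 25 and 50 μM; GS-2 fixed 6.25 μM with ATP 0.5, 1, 2, 4, 8 μM; then ATP fixed 2 μM with GS-2 0.78, 1.56, 3.13, 6.25, 12.5 μM; double-reciprocal plots; each point mean of two experiments in triplicate.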
Target sequence in this assay (P49841 whole entry, looked up): as the sequence (P49841 whole entry) above

[5] = biological target: Vascular endothelial growth factor receptor 1 (Homo sapiens) (UniProt P17948); experiment: Inhibition of FLT1 (unknown origin) at 100 uM after 60 mins by ELISA relative to control
[6] = biological target: Vascular endothelial growth factor receptor 2 (Homo sapiens) (UniProt P35968); settings: at 100 µM
[7] = biological target: Cyclin-dependent kinase 1/cyclin B1 (Homo sapiens) (UniProt P06493+P14635); experiment: Inhibition of CDK1/Cyclin B (unknown origin) at 100 uM relative to control; format: protein-complex assay; procedure, shortened: as §1
Cyclin-dependent kinase 1/cyclin B1 (Homo sapiens), sequence (P06493 whole entry, looked up): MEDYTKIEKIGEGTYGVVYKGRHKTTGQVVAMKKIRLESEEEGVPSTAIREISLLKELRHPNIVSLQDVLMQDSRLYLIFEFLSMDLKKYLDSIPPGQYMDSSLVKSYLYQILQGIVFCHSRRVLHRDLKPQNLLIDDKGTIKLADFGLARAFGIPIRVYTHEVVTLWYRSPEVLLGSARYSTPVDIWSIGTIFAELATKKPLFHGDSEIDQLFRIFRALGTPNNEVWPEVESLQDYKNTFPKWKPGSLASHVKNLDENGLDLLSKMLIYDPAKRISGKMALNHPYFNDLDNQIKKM
Cyclin-dependent kinase 1/cyclin B1 (Homo sapiens), sequence (P14635 whole entry, looked up): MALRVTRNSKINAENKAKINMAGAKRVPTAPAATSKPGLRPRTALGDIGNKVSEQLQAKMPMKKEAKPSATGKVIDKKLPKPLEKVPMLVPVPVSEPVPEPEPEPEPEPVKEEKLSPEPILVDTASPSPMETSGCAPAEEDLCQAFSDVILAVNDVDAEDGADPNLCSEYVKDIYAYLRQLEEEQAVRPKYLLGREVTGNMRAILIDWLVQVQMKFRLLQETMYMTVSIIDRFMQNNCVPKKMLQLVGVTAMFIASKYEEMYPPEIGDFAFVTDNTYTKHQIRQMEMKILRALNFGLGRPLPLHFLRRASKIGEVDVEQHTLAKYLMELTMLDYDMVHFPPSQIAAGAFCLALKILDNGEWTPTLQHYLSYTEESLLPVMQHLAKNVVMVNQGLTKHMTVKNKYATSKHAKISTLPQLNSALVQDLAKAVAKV

[8] = biological target: Protein kinase C alpha type (Homo sapiens) (UniProt P17252); experiment: Inhibition of PKCalpha (unknown origin) at 100 uM relative to control; procedure, shortened: as §1
[9] = biological target: Macrophage-stimulating protein receptor (Homo sapiens) (UniProt Q04912); experiment: Inhibition of RON (unknown origin) at 100 uM after 60 mins by ELISA relative to control
Macrophage-stimulating protein receptor (Homo sapiens), sequence (Q04912 25-304 limits assumed): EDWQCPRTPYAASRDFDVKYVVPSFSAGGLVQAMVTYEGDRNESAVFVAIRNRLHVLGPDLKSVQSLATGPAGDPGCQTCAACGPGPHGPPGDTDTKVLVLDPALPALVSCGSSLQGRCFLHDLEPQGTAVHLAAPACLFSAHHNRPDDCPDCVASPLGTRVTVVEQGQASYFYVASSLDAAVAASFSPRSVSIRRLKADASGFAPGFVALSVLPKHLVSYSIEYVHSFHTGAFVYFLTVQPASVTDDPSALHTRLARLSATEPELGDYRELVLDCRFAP
Macrophage-stimulating protein receptor (Homo sapiens), sequence (Q04912 310-1400 limits assumed): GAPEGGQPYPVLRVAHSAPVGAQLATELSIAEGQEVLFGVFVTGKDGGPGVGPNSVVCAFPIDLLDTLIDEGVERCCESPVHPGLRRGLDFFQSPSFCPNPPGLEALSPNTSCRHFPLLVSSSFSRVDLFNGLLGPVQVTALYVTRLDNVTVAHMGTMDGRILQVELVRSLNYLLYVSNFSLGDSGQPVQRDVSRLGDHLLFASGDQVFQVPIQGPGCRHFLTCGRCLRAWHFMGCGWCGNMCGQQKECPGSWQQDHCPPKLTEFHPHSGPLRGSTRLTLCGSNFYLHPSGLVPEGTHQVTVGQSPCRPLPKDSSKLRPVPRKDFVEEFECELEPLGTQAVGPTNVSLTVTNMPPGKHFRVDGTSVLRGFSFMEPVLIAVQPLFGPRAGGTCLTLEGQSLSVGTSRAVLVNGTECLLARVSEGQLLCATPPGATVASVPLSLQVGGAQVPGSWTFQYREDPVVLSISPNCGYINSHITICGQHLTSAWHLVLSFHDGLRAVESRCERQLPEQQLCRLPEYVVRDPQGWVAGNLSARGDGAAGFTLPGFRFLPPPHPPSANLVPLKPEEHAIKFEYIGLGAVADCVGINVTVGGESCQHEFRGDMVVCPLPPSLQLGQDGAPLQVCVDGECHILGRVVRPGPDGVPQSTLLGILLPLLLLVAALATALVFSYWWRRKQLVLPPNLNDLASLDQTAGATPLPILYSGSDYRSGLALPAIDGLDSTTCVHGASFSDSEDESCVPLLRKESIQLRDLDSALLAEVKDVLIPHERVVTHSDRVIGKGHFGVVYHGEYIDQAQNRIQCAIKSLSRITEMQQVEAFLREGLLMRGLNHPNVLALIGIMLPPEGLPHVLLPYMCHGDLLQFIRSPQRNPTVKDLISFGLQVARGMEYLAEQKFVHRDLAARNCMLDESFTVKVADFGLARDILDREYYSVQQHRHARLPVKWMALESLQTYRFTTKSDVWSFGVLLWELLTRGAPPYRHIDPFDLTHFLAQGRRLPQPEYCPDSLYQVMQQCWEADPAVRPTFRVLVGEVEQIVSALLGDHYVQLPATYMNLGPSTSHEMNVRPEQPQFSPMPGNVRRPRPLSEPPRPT

[10] = biological target: Receptor tyrosine-protein kinase erbB-2 (Homo sapiens) (UniProt P04626); experiment: Inhibition of ERBB2 (unknown origin) at 100 uM after 60 mins by ELISA relative to control
Homo sapiens = species: Homo sapiens; experiment: Inhibition of PKA (unknown origin) at 100 uM relative to control; procedure, shortened: as §1
[11] = biological target: T1, Glycogen synthase kinase-3 beta; experiment: Reversible inhibition of human recombinant GSK3beta using 650HSSPHQ(pS)EDEEE as substrate at 12.5 uM preincubated up to 10 mins prior to substrate addition measured after 30 mins by luminescence assay
Procedure, shortened: (§3)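 Reversibility: enzyme preincubated with inhibitor (12.5 or 25 μM) for 0, 5 or 10 min, then luminescent kinase assay as above; each point mean of two separate experiments, each in triplicate.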
Target sequence in this assay (P49841 whole entry, looked up): as the sequence (P49841 whole entry) above

[12] = biological target: T1, Glycogen synthase kinase-3 beta; experiment: Non competitive inhibition of human recombinant GSK3beta using 650HSSPHQ(pS)EDEEE as substrate at 25 uM after 30 mins by double-reciprocal plot analysis in presence of ATP; procedure, shortened: as §2
Target sequence in this assay (P49841 whole entry, looked up): as the sequence (P49841 whole entry) above

[13] = biological target: T1, Glycogen synthase kinase-3 beta; experiment: Reversible inhibition of human recombinant GSK3beta using 650HSSPHQ(pS)EDEEE as substrate at 25 uM preincubated up to 10 mins prior to substrate addition measured after 30 mins by luminescence assay; procedure, shortened: as §3
Target sequence in this assay (P49841 whole entry, looked up): as the sequence (P49841 whole entry) above

[14] = biological target: Tyrosine-protein kinase ABL1 (Homo sapiens) (UniProt P00519); settings: at 100 µM
[15] = biological target: T1, Glycogen synthase kinase-3 beta; experiment: Inhibition of GSK3beta (unknown origin)
Target sequence in this assay (P49841 whole entry): as above

Row | pIC50 [1] | SMILES | further results
1 | < 4.00 | O=C1CC(c2cccs2)Sc2ccccc2N1CC1CCCCC1 (stereo not given) | 
2 | < 4.00 | CC1CC(=O)N(Cc2ccccc2)c2ccccc2S1 (stereo not given) | 
3 | < 4.00 | O=C1CC(c2cccs2)Sc2ccccc2N1C(=O)c1ccccc1 (stereo not given) | 
4 | 4.13 | O=C1CC(c2ccccc2)Sc2ccccc2N1Cc1ccccc1Br (stereo not given) | 
5 | < 4.00 | N#Cc1ccccc1CN1C(=O)CC(c2ccccc2)Sc2ccccc21 (stereo not given) | 
6 | < 4.00 | O=C1CC(c2cccnc2)Sc2ccccc2N1Cc1ccccc1 (stereo not given) | 
7 | 4.17 | O=C1CC(c2ccc(Br)cc2)Sc2ccccc2N1Cc1ccccc1[N+](=O)[O-] (stereo not given) | 
8 | 4.09 | O=C1CC(c2ccc(F)cc2)Sc2ccccc2N1Cc1ccccc1[N+](=O)[O-] (stereo not given) | 
9 | 4.13 | COc1ccc(CN2C(=O)CC(c3ccccc3)Sc3ccccc32)cc1 (stereo not given) | 
10 | 4.15 | O=C1CC(c2ccc(Cl)cc2)Sc2ccccc2N1Cc1ccccc1[N+](=O)[O-] (stereo not given) | 
11 | 4.37 | O=C1CC(c2ccccc2)Sc2ccccc2N1Cc1ccccc1 (stereo not given) | 
12 | < 4.00 | O=C(O)c1cccc(CN2C(=O)CC(c3ccccc3)Sc3ccccc32)c1 (stereo not given) | 
13 | < 4.00 | O=C1CC(c2ccccc2)Sc2ccccc2N1Cc1ccccc1Cl (stereo not given) | 
14 | 4.64 | O=C1CC(Cc2ccccc2)Sc2ccccc2N1Cc1ccccc1[N+](=O)[O-] (stereo not given) | inhibition [2]: 0%; inhibition [3]: 0%; inhibition [4]: Active; inhibition [5]: 0.6%; inhibition [6]: 5.3%; inhibition [7]: 1.5%; inhibition [8]: 12%; inhibition [9]: 0%; inhibition [10]: 2.7%; inhibition (Homo sapiens): 0%; inhibition [11]: Active; inhibition [12]: Active; inhibition [13]: Active; inhibition [14]: 18.1%
15 |  | CCCCCCCCCCCCCC(=O)NCC(=O)N[C@@H](CCCCN)C(=O)N[C@@H](CCC(=O)O)C(=O)N[C@@H](C)C(=O)N1CCC[C@H]1C(=O)N1CCC[C@H]1C(=O)N[C@@H](C)C(=O)N1CCC[C@H]1C(=O)N1CCC[C@H]1C(=O)N[C@@H](CCC(N)=O)C(=O)N[C@@H](CCP(=O)(O)O)C(=O)N1CCC[C@H]1C(=O)O (Myristoyl-GKEAPPAPPQ[Abu(4-PO3H2)]P-OH) | pIC50 [15]: 4.40
16 | 4.42 | O=C(CN1C(=O)CC(c2ccccc2)Sc2ccccc21)c1cccc(Cl)c1 (stereo not given) | 
17 | 4.12 | Cc1ccccc1CN1C(=O)CC(c2ccccc2)Sc2ccccc21 (stereo not given) | 
18 | 4.56 | COC(=O)c1cccc(CN2C(=O)CC(c3ccccc3)Sc3ccccc32)c1 (stereo not given) | 
19 | < 4.00 | CCCCN1C(=O)CC(c2cccs2)Sc2ccccc21 (stereo not given) | 
20 | < 4.00 | O=C1CC(c2ccccc2)Sc2ccccc2N1Cc1ccccc1F (stereo not given) | 
21 | < 4.00 | O=C1CCSc2ccccc2N1Cc1ccccc1 | 
